The subject of one series is Striatum. The experiment in a line: Ratio of drug uptake in Wistar rat striatum after 2 mins to Wistar rat striatum after 30 mins. The conditions noted are these: in vivo. The class given is ADME, tissue-based. In a few lines: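 Biodistribution of ¹⁸F-compounds in naïve Wistar rats (n = 3). Regional brain uptake was measured as % id/g at 2 and 30 min post-injection. Ratios were taken between regions, olfactory bulb:striatum at 30 min, and between times, 2:30 min.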

A short description of series [1]: Octanol-water partition coefficient, log P of the compound by reversed phase liquid chromatography. The class given is physicochemical.
Another series deals with Translocator protein (Rattus norvegicus, UniProt P16257). The experiment in a line: Displacement of [3H]PK11195 from PBR receptor in Wistar rat heart homogenates. The class given is tissue-based. In a few lines:
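Competition binding against [³H]PK11195 in homogenised rat heart tissue.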

Series [2] can be described thus: Ratio of drug uptake in Wistar rat brain to Wistar rat striatum after 30 mins. To be noted: in vivo, 0.5 h.
Series [3] in a line: Metabolic stability in Wistar rat brain assessed as remaining parent compound after 60 mins by HPLC analysis. The class given is ADME, tissue-based. The conditions noted are these: read-out: Stability. An outline of the steps:
(§1)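 ¹⁸F-labelled compounds given to naïve Wistar rats (n = 1). Brain extracts were taken at 10, 30 and 60 min post-injection and analysed by HPLC. The read-out is % parent.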

A short description of series [4]: Metabolic stability in Wistar rat brain assessed as remaining parent compound after 30 mins by HPLC analysis. The class given is ADME, tissue-based. The conditions noted are these: read-out: Stability. An outline of the steps: as §1
The nature of series [5]: Metabolic stability in Wistar rat brain assessed as remaining parent compound after 10 mins by HPLC analysis. The class given is ADME, tissue-based. To be noted: read-out: Stability. An outline of the steps: as §1
Series [6] can be described thus: Metabolic stability in Wistar rat plasma after 15 mins by HPLC analysis. The format is ADME, cell-free. The conditions noted are these: read-out: Stability. An outline of the steps: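 Radiolabelled compound was incubated in plasma at 37 °C for 15 min. Chiral HPLC analysis then gave the percentage of the active enantiomer that remained.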

The values below come from ChEMBL document CHEMBL2375274, “Exploration of the structure-activity relationship of a novel tetracyclic class of TSPO ligands-potential novel positron emitting tomography imaging agents” (Bioorg Med Chem Lett, 2013).

Chain of Translocator protein (P16257 whole entry, looked up): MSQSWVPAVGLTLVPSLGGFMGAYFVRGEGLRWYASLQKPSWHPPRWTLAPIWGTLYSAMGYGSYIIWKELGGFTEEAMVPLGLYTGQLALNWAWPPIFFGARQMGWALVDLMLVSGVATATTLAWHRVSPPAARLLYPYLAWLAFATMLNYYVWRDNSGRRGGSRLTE

As to `CCN(CC)C(=O)C1Sc2cccc(OC)c2-c2c1c1ccccc1n2CCF` (racemic), the Ratio is on record as 3 with Striatum and 1.78 in series [2]. Moreover, in series [1], the logP turned out to be 3.67. The molecule also returned a Ki at Translocator protein of 1.07 nM.
Turning to `CCN(CC)C(=O)C1c2c(n(CCF)c3ccccc23)-c2ccccc2S1(=O)=O` (racemic), the Ratio with Striatum came out at 1.75; in series [2], 2.13. The molecule further showed a logP in series [1] of 3. At Translocator protein, this molecule displayed a Ki of 8.79 nM.
`CCN(CC)C(=O)C1Sc2cc(F)ccc2-c2c1c1ccccc1n2CCF` (racemic) returned a logP in series [1] of 3.87.
With `CCN(CC)C(=O)C1Sc2cc(O)ccc2-c2c1c1ccccc1n2CCF` (racemic), the Ratio with Striatum is 1.11; in series [2], 1.44. The logP in series [1] stood at 2.7. Moreover, on Translocator protein, the Ki stood at 0.33 nM.
For the molecule `CCN(CC)C(=O)C1Sc2ccc(O)cc2-c2c1c1ccccc1n2CCF` (racemic), the Ratio in the series on Striatum came out at 0.75; in series [2], 1.25. For the same molecule, the affinity at Translocator protein corresponds to a Ki of 0.55 nM.
`CCN(CC)C(=O)C1Sc2ccccc2-c2c1c1cc(Br)ccc1n2CCF` (racemic): the values for the Ratio (in the series on Striatum; in series [2]) were 1.53 and 1.35, respectively. The log partition coefficient (logP) in series [1] came to 4.23. For the same molecule, the inhibition constant Ki on Translocator protein worked out at 0.47 nM.
`CCN(CC)C(=O)C1Sc2c(F)cccc2-c2c1c1ccccc1n2CCF` (racemic): in series [1], the logP was 3.79.
Consider `CCN(CC)C(=O)C1Sc2ccccc2-c2[nH]c3ccccc3c21` (racemic), for which the Ki at Translocator protein worked out at 0.76 nM.
On the same count and under the same terms, in the case of `CCN(CC)C(=O)C1Sc2ccccc2-c2[nH]c3ccc(NC(C)=O)cc3c21` (racemic) it was 59.2 nM.
Turning to `CCN(CC)C(=O)C1Sc2ccccc2-c2c1c1cc(C)ccc1n2CCF` (racemic), the Ratio was determined as 2 in the series with Striatum and 1.73 in series [2]. In series [1], this molecule registered a logP of 3.96. At Translocator protein, the affinity corresponds to a Ki of 0.34 nM.
Take `CCN(CC)C(=O)C1Sc2ccccc2-c2c1c1ccccc1n2CCCF` (racemic): the Ki on Translocator protein is 0.36 nM.
As to `CCN(CC)C(=O)C1(C)c2c(n(CCF)c3ccccc23)-c2ccccc2S1(=O)=O` (racemic), the logP in series [1] was found to be 3.1. The affinity on Translocator protein, expressed as Ki, was 410 nM.
In the case of `CCN(CC)C(=O)C1Sc2cc(OC)ccc2-c2c1c1ccccc1n2CCF` (racemic), the figures for the Ratio (with Striatum; in series [2]) were 1.17 and 1.4, respectively. Further, the lipophilicity (logP) in series [1] came out at 3.91. On Translocator protein, this molecule registered a Ki of 0.3 nM.
Take `CCN(CC)C(=O)C1c2ccccc2-c2[nH]c3ccccc3c21` (racemic): the results for the Ratio (in the series on Striatum; in series [2]) were 5.8 and 1, respectively. Moreover, affinity on Translocator protein was put at a Ki of 0.8 nM.
With `CCN(CC)C(=O)C1Sc2ccccc2-c2c1c1cc(Cl)ccc1n2CCF` (racemic), the Ratio is on record as 1.29 in the series on Striatum and 1.57 in series [2]. For the same molecule, in series [1], the logP is 4.17. In addition, the Ki at Translocator protein came to 0.23 nM.
With `CCN(CC)C(=O)C1Sc2ccccc2-c2c1c1cc(OC)ccc1n2CCF` (single isomer, unassigned; form 2), the Ki on Translocator protein is 0.29 nM.
Turning to `CCN(CC)C(=O)C1Sc2cc(NC(C)=O)ccc2-c2c1c1ccccc1n2CCF` (racemic), in series [1], the log partition coefficient (logP) is 3.15. The molecule further came in with an inhibition constant Ki on Translocator protein of 0.39 nM.
`CCN(CC)C(=O)C1Sc2ccc(OC)cc2-c2c1c1ccccc1n2CCF` (racemic): the Ratio was found to be 1.42 with Striatum and 1.37 in series [2]. The same molecule showed a lipophilicity (logP) in series [1] of 3.65. Also, the affinity on Translocator protein corresponds to a Ki of 0.3 nM.
For `[3H]C([3H])([3H])N(C(=O)c1cc2ccccc2c(-c2ccccc2Cl)n1)C(C)CC` (stereo not drawn), the remaining at 1 h in series [3] turned out to be 100%. Besides, in series [4], the remaining at 0.5 h came to 100%. Also, the remaining at 10 min in series [5] amounted to 100%.
`CCN(CC)C(=O)C1Sc2ccccc2-c2c1c1cc(OC(F)(F)F)ccc1n2CCF` (racemic): the Ratio in the series with Striatum stood at 1.29; in series [2] it was 1.46. Also, the logP in series [1] stood at 4.03. Also, on Translocator protein, the Ki worked out at 0.26 nM.
The molecule `CCN(CC)C(=O)C1Sc2ccccc2-c2c1c1ccccc1n2Cc1cn(CCF)nn1` (racemic) had an inhibitory constant (Ki) on Translocator protein of 63.6 nM.
As for `CCN(CC)C(=O)C1Sc2ccc(F)cc2-c2c1c1ccccc1n2CCF` (racemic), the values for the Ratio (with Striatum; in series [2]) were 2.11 and 1.37, respectively. The same molecule came in with a logP in series [1] of 3.84. On Translocator protein, this molecule gave a Ki of 0.39 nM.
The molecule `CCN(CC)C(=O)C1Sc2cc(N(CCF)C(C)=O)ccc2-c2c1c1ccccc1n2CCF` (racemic) yielded a logP in series [1] of 3.13. For the same molecule, the affinity at Translocator protein, expressed as Ki, was 1.35 nM.
Molecule `CCN(CC)C(=O)C1Sc2ccccc2-c2c1c1cccnc1n2CCF` (racemic) had a logP in series [1] of 3.12. This molecule also had a Ki at Translocator protein of 3.92 nM.
Consider `CCN(CC)C(=O)C1Sc2ccccc2-c2c1c1cc(C#N)ccc1n2CCF` (racemic), for which the Ratio with Striatum amounted to 2.23; in series [2] it was 1.93. The molecule further registered a lipophilicity (logP) in series [1] of 3.6. At Translocator protein, this molecule yielded an inhibition constant (Ki) of 0.19 nM.
`CCN(CC)C(=O)C1Sc2ccccc2-c2c1c1c(OC)cccc1n2CCF` (racemic): the Ratio with Striatum was found to be 2; in series [2], 2.42. The affinity at Translocator protein corresponds to a Ki of 1.09 nM.
Take `CCN(CC)C(=O)C1Sc2c(OC)cccc2-c2c1c1ccccc1n2CCF` (racemic): the Ratio turned out to be 1.07 in the series with Striatum and 1.53 in series [2]. In series [1], the logP came out at 3.67. Also, the Ki at Translocator protein was 0.33 nM.
For the molecule `CCOc1ccc2c(c1)c1c(n2CCF)-c2ccccc2SC1C(=O)N(CC)CC` (racemic), the Ratio is given as 2.89 in the series with Striatum and 2.67 in series [2]. In series [1], the logP is 3.88. At Translocator protein, this molecule had a Ki of 0.52 nM.
In the case of `CCN(CC)C(=O)C1Sc2ccccc2-c2c1c1cc(OC)ccc1n2CCF` (single isomer, unassigned; form 1), the Ki at Translocator protein came out at 1.17 nM.
Take `CCN(CC)C(=O)C1Sc2ccccc2-c2c1c1ccc(OC)cc1n2CCF` (racemic): in series [3], the remaining at 1 h turned out to be 98%. Also, in series [4], the remaining at 0.5 h was 98%. Further, the results for the Ratio (in the series on Striatum; in series [2]) were 4.75 and 3.5, respectively. This molecule also showed a logP in series [1] of 3.82. For the same molecule, the affinity at Translocator protein, expressed as Ki, was 0.4 nM. Further, the remaining at 10 min in series [5] worked out at 99%.
On to `CCN(CC)C(=O)C1Sc2ccccc2-c2c1c1ccccc1n2CCF` (single isomer, unassigned; form 2), for which the Ki at Translocator protein came out at 0.22 nM. Further, the remaining at 0.25 h in series [6] came to 83%.
At Translocator protein, `CCN(CC)C(=O)C1(C)Sc2ccccc2-c2c1c1ccccc1n2CCF` (single isomer, unassigned; form 2) had a Ki of 16.8 nM.
On to `CCN(CC)C(=O)C1(C)Sc2ccccc2-c2c1c1ccccc1n2CCF` (racemic), for which the Ratio is reported as 2.75 with Striatum and 0.88 in series [2]. In series [1], this molecule yielded a logP of 4. The molecule also came in with a Ki on Translocator protein of 13.1 nM.
Molecule `CCN(CC)C(=O)C1(C)Sc2ccccc2-c2c1c1ccccc1n2CCF` (single isomer, unassigned; form 1) returned an inhibitory constant (Ki) on Translocator protein of 30.2 nM.
As to `CCN(CC)C(=O)C1Sc2ccccc2-c2c1c1cccc(OC)c1n2CCF` (racemic), the Ratio is given as 5 with Striatum and 2 in series [2]. In series [1], this molecule showed a log partition coefficient (logP) of 3.85. On Translocator protein, this molecule gave a Ki of 0.93 nM.
On to `CCN(CC)C(=O)C1Sc2ccccc2-c2c1c1ccccc1n2CCF` (racemic), for which the remaining at 0.5 h in series [4] is 95%. The values for the Ratio (with Striatum; in series [2]) were 2.16 and 1.42, respectively. Also, in series [1], the logP came to 3.76. Also, the remaining at 10 min in series [5] amounted to 99%.
For the molecule `CCN(CC)C(=O)C1Sc2ccccc2-c2c1c1ccc(OC)nc1n2CCF` (racemic), the Ratio with Striatum turned out to be 4.67; in series [2], 2.11. Besides, in series [1], the lipophilicity (logP) was 3.87. This molecule returned a Ki at Translocator protein of 8.44 nM.
Consider `CCN(CC)C(=O)C1Sc2ccccc2-c2c1c1cc(OC)ccc1n2CCF` (racemic), for which the remaining at 1 h in series [3] stood at 96%. The remaining at 0.5 h in series [4] is 97%. The Ratio in the series on Striatum amounted to 1.73. Moreover, the logP in series [1] came to 3.77. Besides, the remaining at 10 min in series [5] came to 98%.
For `CCN(CC)C(=O)C1Sc2ccccc2-c2c1c1ccccc1n2CCF` (single isomer, unassigned; form 1), the Ki at Translocator protein was determined as 5.24 nM.
In turn, `CCN(CCF)C(=O)c1sc2ccccc2c2nc3ccccc3c1-2` came in with a Ki at Translocator protein of 297 nM.
With `CCN(CC)C(=O)C1Sc2ccccc2-c2c1c1cc(F)ccc1n2CCF` (racemic), the Ratio with Striatum is on record as 1.6; in series [2], 1.16. This molecule showed a log partition coefficient (logP) in series [1] of 3.85. Further, on Translocator protein, the inhibition constant Ki came out at 0.49 nM.
In the case of `CCN(CC)C(=O)CC1c2cc(OC)ccc2-c2c1c1ccccc1n2CCF` (racemic), the Ki on Translocator protein amounted to 154 nM.
With `CCN(CC)C(=O)C1Cc2ccccc2-c2c1c1ccccc1n2CCF` (racemic), the logP in series [1] was 3.69. At Translocator protein, this molecule registered a Ki of 1.13 nM.
For `CCN(CC)C(=O)C1Sc2ccccc2-c2c1c1cc(O)ccc1n2CCF` (racemic), the Ratio is 1.33 in the series with Striatum and 1 in series [2]. In addition, in series [1], the logP stood at 3.19. For the same molecule, at Translocator protein, affinity was put at a Ki of 19 nM.
At Translocator protein, `CCN(CC)C(=O)C1Sc2ccccc2-c2c1c1ccccc1n2CCCCF` (racemic) came in with a Ki of 0.52 nM.
`CCN(CC)C(=O)C1Sc2cc(OCCF)ccc2-c2c1c1ccccc1n2C` (racemic) displayed an inhibition constant Ki on Translocator protein of 0.35 nM.
